Laboratory results reported in ChEMBL document CHEMBL2057188, “Hybridizing ability and nuclease resistance profile of backbone modified cationic phosphorothioate oligonucleotides” (Bioorg Med Chem, 2012).

Tests used:
[1] = Stability in presence of Crotalus admanteus venom phosphodiesterase assessed as intact compound level at 5.5 uM in 50 mM Tris-Hcl buffer (pH 7.5) containing 10 mM MgCl2 incubated for 15 mins at 37 degC by HPLC; format: ADME; conditions: pH 7.5, 0.25 h
In short: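 12-mers are first trimmed from the 3′ end with the venom 3′-exonuclease to give 7-mer substrates, which are purified by RP-HPLC. These are then re-incubated with enzyme in 50 mM Tris-HCl pH 7.5 with 10 mM MgCl2 at 37 °C for 15 min. The enzyme is heat-inactivated at 90 °C for 5 min, and the fraction of intact ODN remaining is quantified by HPLC.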

Nucleic Acid [2] = assay: (§1) DNA hybridizing activity at 22 bp double stranded DNA assessed as thermal stability of duplexes formed between compound and complimentary dsDNA by measuring melting temperature at 1.5 uM in presence of 7 mM pH 5.5 sodium phosphate buffer containing 140 mM K, 10 mM MgCl2 by UV based melting experiment; format: nucleic-acid assay
Nucleic Acid [3] = assay: (§2) DNA hybridizing activity at single stranded DNA assessed as thermal stability of duplexes formed between compound and complimentary ssDNA by measuring change in melting temperature at 4 uM in presence of 10 mM pH 7.2 sodium phosphate buffer containing 100 mM NaCl by UV based melting experiment relative to untreated control; format: nucleic-acid assay
Nucleic Acid [4] = assay: as §2, with “stranded RNA” for “stranded DNA”, “complimentary ssRNA” for “complimentary ssDNA”; format: nucleic-acid assay
Nucleic Acid [5] = assay: as §1, with “measuring change in” for “measuring”; format: nucleic-acid assay
Nucleic Acid [6] = assay: DNA hybridizing activity at single stranded RNA assessed as thermal stability of duplexes formed between compound and complimentary ssRNA by measuring melting temperature at 4 uM in presence of 10 mM pH 7.2 sodium phosphate buffer containing 100 mM NaCl by UV based melting experiment; format: nucleic-acid assay
Nucleic Acid [7] = assay: DNA hybridizing activity at single stranded DNA assessed as thermal stability of duplexes formed between compound and complimentary ssDNA by measuring melting temperature at 4 uM in presence of 10 mM pH 7.2 sodium phosphate buffer containing 100 mM NaCl by UV based melting experiment; format: nucleic-acid assay

With `Cc1cn([C@H]2C[C@H](OP(=O)(O)O)[C@@H](CO[P@@](=O)(O[C@H]3C[C@H](n4cc(C)c(=O)[nH]c4=O)O[C@@H]3COP(=O)(O)O[C@H]3C[C@H](n4cc(C)c(=O)[nH]c4=O)O[C@@H]3COP(=O)(O)O[C@H]3C[C@H](n4cc(C)c(=O)[nH]c4=O)O[C@@H]3COP(=O)(O)O[C@H]3C[C@H](n4ccc(N)nc4=O)O[C@@H]3COP(=O)(O)O[C@H]3C[C@H](n4ccc(N)nc4=O)O[C@@H]3COP(=O)(O)O[C@H]3C[C@H](n4ccc(N)nc4=O)O[C@@H]3CO)SCCCCCCN)O2)c(=O)[nH]c1=O` the Stability [1] was “Stable”.

For `Cc1cn([C@H]2C[C@H](OP(=O)(O)OC[C@H]3O[C@@H](n4cc(C)c(=O)[nH]c4=O)C[C@@H]3OP(=O)(O)OC[C@H]3O[C@@H](n4cc(C)c(=O)[nH]c4=O)C[C@@H]3O[P@](=O)(OC[C@H]3O[C@@H](n4cc(C)c(=O)[nH]c4=O)C[C@@H]3OP(=O)(O)OC[C@H]3O[C@@H](n4cc(C)c(=O)[nH]c4=O)C[C@@H]3OP(=O)(O)OC[C@H]3O[C@@H](n4cc(C)c(=O)[nH]c4=O)C[C@@H]3OP(=O)(O)OC[C@H]3O[C@@H](n4ccc(N)nc4=O)C[C@@H]3OP(=O)(O)OC[C@H]3O[C@@H](n4ccc(N)nc4=O)C[C@@H]3OP(=O)(O)OC[C@H]3O[C@@H](n4ccc(N)nc4=O)C[C@@H]3OP(=O)(O)O)SCCNCCN)[C@@H](COP(=O)(O)O[C@H]3C[C@H](n4ccc(N)nc4=O)O[C@@H]3COP(=O)(O)O[C@H]3C[C@H](n4ccc(N)nc4=O)O[C@@H]3COP(=O)(O)O[C@H]3C[C@H](n4ccc(N)nc4=O)O[C@@H]3CO)O2)c(=O)[nH]c1=O`, the Tm (Nucleic Acid [2]) was 25 °C, the ΔTm (Nucleic Acid [3]) was -2 °C and the ΔTm (Nucleic Acid [4]) was -2 °C. For the same compound, the ΔTm (Nucleic Acid [5]) was -1 °C, the Tm (Nucleic Acid [6]) was 44 °C and the Tm (Nucleic Acid [7]) was 40 °C.

For `Cc1cn([C@H]2C[C@H](OP(=O)(O)OC[C@H]3O[C@@H](n4cc(C)c(=O)[nH]c4=O)C[C@@H]3OP(=O)(O)OC[C@H]3O[C@@H](n4cc(C)c(=O)[nH]c4=O)C[C@@H]3O[P@@](=O)(OC[C@H]3O[C@@H](n4cc(C)c(=O)[nH]c4=O)C[C@@H]3OP(=O)(O)OC[C@H]3O[C@@H](n4cc(C)c(=O)[nH]c4=O)C[C@@H]3OP(=O)(O)OC[C@H]3O[C@@H](n4cc(C)c(=O)[nH]c4=O)C[C@@H]3OP(=O)(O)OC[C@H]3O[C@@H](n4ccc(N)nc4=O)C[C@@H]3OP(=O)(O)OC[C@H]3O[C@@H](n4ccc(N)nc4=O)C[C@@H]3OP(=O)(O)OC[C@H]3O[C@@H](n4ccc(N)nc4=O)C[C@@H]3OP(=O)(O)O)SCCN3CCNCC3)[C@@H](COP(=O)(O)O[C@H]3C[C@H](n4ccc(N)nc4=O)O[C@@H]3COP(=O)(O)O[C@H]3C[C@H](n4ccc(N)nc4=O)O[C@@H]3COP(=O)(O)O[C@H]3C[C@H](n4ccc(N)nc4=O)O[C@@H]3CO)O2)c(=O)[nH]c1=O`, the Tm (Nucleic Acid [2]) was 28 °C, the ΔTm (Nucleic Acid [3]) was 3 °C and the ΔTm (Nucleic Acid [4]) was 0 °C. The ΔTm (Nucleic Acid [5]) was 3 °C, the Tm (Nucleic Acid [6]) was 46 °C and the Tm (Nucleic Acid [7]) was 45 °C.

Compound `Cc1cn([C@H]2C[C@H](OP(=O)(O)OC[C@H]3O[C@@H](n4cc(C)c(=O)[nH]c4=O)C[C@@H]3OP(=O)(O)OC[C@H]3O[C@@H](n4cc(C)c(=O)[nH]c4=O)C[C@@H]3O[P@@](=O)(OC[C@H]3O[C@@H](n4cc(C)c(=O)[nH]c4=O)C[C@@H]3OP(=O)(O)OC[C@H]3O[C@@H](n4cc(C)c(=O)[nH]c4=O)C[C@@H]3OP(=O)(O)OC[C@H]3O[C@@H](n4cc(C)c(=O)[nH]c4=O)C[C@@H]3OP(=O)(O)OC[C@H]3O[C@@H](n4ccc(N)nc4=O)C[C@@H]3OP(=O)(O)OC[C@H]3O[C@@H](n4ccc(N)nc4=O)C[C@@H]3OP(=O)(O)OC[C@H]3O[C@@H](n4ccc(N)nc4=O)C[C@@H]3OP(=O)(O)O)SCCNCCN)[C@@H](COP(=O)(O)O[C@H]3C[C@H](n4ccc(N)nc4=O)O[C@@H]3COP(=O)(O)O[C@H]3C[C@H](n4ccc(N)nc4=O)O[C@@H]3COP(=O)(O)O[C@H]3C[C@H](n4ccc(N)nc4=O)O[C@@H]3CO)O2)c(=O)[nH]c1=O` has a Tm (Nucleic Acid [2]) of 30 °C, a ΔTm (Nucleic Acid [3]) of 3 °C and a ΔTm (Nucleic Acid [4]) of -1 °C. The ΔTm (Nucleic Acid [5]) was 5 °C, the Tm (Nucleic Acid [6]) was 45 °C and the Tm (Nucleic Acid [7]) was 45 °C.

With `Cc1cn([C@H]2C[C@H](OP(=O)(O)OC[C@H]3O[C@@H](n4cc(C)c(=O)[nH]c4=O)C[C@@H]3OP(=O)(O)OC[C@H]3O[C@@H](n4cc(C)c(=O)[nH]c4=O)C[C@@H]3O[P@@](=O)(OC[C@H]3O[C@@H](n4cc(C)c(=O)[nH]c4=O)C[C@@H]3OP(=O)(O)OC[C@H]3O[C@@H](n4cc(C)c(=O)[nH]c4=O)C[C@@H]3OP(=O)(O)OC[C@H]3O[C@@H](n4cc(C)c(=O)[nH]c4=O)C[C@@H]3OP(=O)(O)OC[C@H]3O[C@@H](n4ccc(N)nc4=O)C[C@@H]3OP(=O)(O)OC[C@H]3O[C@@H](n4ccc(N)nc4=O)C[C@@H]3OP(=O)(O)OC[C@H]3O[C@@H](n4ccc(N)nc4=O)C[C@@H]3OP(=O)(O)O)SCCCCN)[C@@H](COP(=O)(O)O[C@H]3C[C@H](n4ccc(N)nc4=O)O[C@@H]3COP(=O)(O)O[C@H]3C[C@H](n4ccc(N)nc4=O)O[C@@H]3COP(=O)(O)O[C@H]3C[C@H](n4ccc(N)nc4=O)O[C@@H]3CO)O2)c(=O)[nH]c1=O` the Tm (Nucleic Acid [2]) was 27 °C, the ΔTm (Nucleic Acid [3]) was 2 °C and the ΔTm (Nucleic Acid [4]) was -1 °C. For the same compound, the ΔTm (Nucleic Acid [5]) was 2 °C, the Tm (Nucleic Acid [6]) was 45 °C and the Tm (Nucleic Acid [7]) was 44 °C.

In the case of `Cc1cn([C@H]2C[C@H](OP(=O)(O)OC[C@H]3O[C@@H](n4cc(C)c(=O)[nH]c4=O)C[C@@H]3OP(=O)(O)OC[C@H]3O[C@@H](n4cc(C)c(=O)[nH]c4=O)C[C@@H]3O[P@@](=O)(OC[C@H]3O[C@@H](n4cc(C)c(=O)[nH]c4=O)C[C@@H]3OP(=O)(O)OC[C@H]3O[C@@H](n4cc(C)c(=O)[nH]c4=O)C[C@@H]3OP(=O)(O)OC[C@H]3O[C@@H](n4cc(C)c(=O)[nH]c4=O)C[C@@H]3OP(=O)(O)OC[C@H]3O[C@@H](n4ccc(N)nc4=O)C[C@@H]3OP(=O)(O)OC[C@H]3O[C@@H](n4ccc(N)nc4=O)C[C@@H]3OP(=O)(O)OC[C@H]3O[C@@H](n4ccc(N)nc4=O)C[C@@H]3OP(=O)(O)O)SCCCCCN)[C@@H](COP(=O)(O)O[C@H]3C[C@H](n4ccc(N)nc4=O)O[C@@H]3COP(=O)(O)O[C@H]3C[C@H](n4ccc(N)nc4=O)O[C@@H]3COP(=O)(O)O[C@H]3C[C@H](n4ccc(N)nc4=O)O[C@@H]3CO)O2)c(=O)[nH]c1=O`, the Tm (Nucleic Acid [2]) is reported as 27 °C, the ΔTm (Nucleic Acid [3]) is reported as 2 °C and the ΔTm (Nucleic Acid [4]) is reported as -2 °C. It also gave a ΔTm (Nucleic Acid [5]) of 2 °C, a Tm (Nucleic Acid [6]) of 44 °C and a Tm (Nucleic Acid [7]) of 44 °C.

For `Cc1cn([C@H]2C[C@H](OP(=O)(O)OC[C@H]3O[C@@H](n4cc(C)c(=O)[nH]c4=O)C[C@@H]3OP(=O)(O)OC[C@H]3O[C@@H](n4cc(C)c(=O)[nH]c4=O)C[C@@H]3O[P@@](=O)(OC[C@H]3O[C@@H](n4cc(C)c(=O)[nH]c4=O)C[C@@H]3OP(=O)(O)OC[C@H]3O[C@@H](n4cc(C)c(=O)[nH]c4=O)C[C@@H]3OP(=O)(O)OC[C@H]3O[C@@H](n4cc(C)c(=O)[nH]c4=O)C[C@@H]3OP(=O)(O)OC[C@H]3O[C@@H](n4ccc(N)nc4=O)C[C@@H]3OP(=O)(O)OC[C@H]3O[C@@H](n4ccc(N)nc4=O)C[C@@H]3OP(=O)(O)OC[C@H]3O[C@@H](n4ccc(N)nc4=O)C[C@@H]3OP(=O)(O)O)SCCN)[C@@H](COP(=O)(O)O[C@H]3C[C@H](n4ccc(N)nc4=O)O[C@@H]3COP(=O)(O)O[C@H]3C[C@H](n4ccc(N)nc4=O)O[C@@H]3COP(=O)(O)O[C@H]3C[C@H](n4ccc(N)nc4=O)O[C@@H]3CO)O2)c(=O)[nH]c1=O`, the Tm (Nucleic Acid [2]) was 29 °C, the ΔTm (Nucleic Acid [3]) was 3 °C and the ΔTm (Nucleic Acid [4]) was -1 °C. The ΔTm (Nucleic Acid [5]) was 4 °C, the Tm (Nucleic Acid [6]) was 45 °C and the Tm (Nucleic Acid [7]) was 45 °C.
